Published values of several laboratories.
Each line is one published result; the experiments were not run side by side.
PRMT3: Protein arginine N-methyltransferase 3 (PRMT3, Homo sapiens, UniProt O60678)
MAOA: Amine oxidase [flavin-containing] A (MAOA, Homo sapiens, UniProt P21397)

SMILES | target | test | conditions | inhibition
N=C(NCCCSC[C@H]1O[C@@H](n2cnc3c(NCCCc4ccccc4)ncnc32)[C@H](O)[C@@H]1O)NCC1CCC1 | PRMT3 | enzyme activity, inhibitor, fluorescence | 10 µM | 0%
O=C(Nc1cc(F)ccc1[N+](=O)[O-])c1cc(Cl)ccc1O | MAOA | enzyme activity, inhibitor | 1 µM, 20 min | 8%
Oc1cccc(Nc2nc(-c3ccc(F)cc3F)cs2)c1 | Alpha-1A adrenergic receptor (ADRA1A, Homo sapiens, UniProt P35348) | cell-free assay | 10 µM | 35.2%
CC[C@H](C)[C@H](NC(=O)[C@H](CCC(N)=O)NC(=O)[C@H](CC(C)C)NC(=O)[C@H](CCSC)NC(=O)[C@H](CCCCN)NC(=O)[C@H](CO)NC(=O)[C@H](CO)NC(=O)[C@H](CCSC)NC(=O)[C@H](CC(C)C)NC(=O)[C@H](CC(N)=O)NC(=O)[C@@H](NC(=O)[C@@H](NC(=O)[C@H](CO)NC(=O)[C@H](CC(C)C)NC(=O)[C@H](CS)NC(=O)[C@H](CCCNC(=N)N)NC(=O)[C@H](CC(=O)O)NC(=O)[C@H](Cc1c[nH]c2ccccc12)NC(=O)[C@H](Cc1ccccc1)NC(=O)[C@H](C)NC(=O)[C@H](CCC(=O)O)NC(=O)[C@@H](N)CCCCN)C(C)C)[C@@H](C)CC)C(=O)N[C@@H](CC(N)=O)C(=O)N[C@@H](C)C(=O)O | Cyclin-dependent kinase 5, with p25 (CDK5, Homo sapiens, UniProt Q00535) | enzyme activity, inhibitor, radiometric | 50 µM | 20%
O=C(Nc1ccc([N+](=O)[O-])cc1Cl)c1ccc2ccccc2c1O | MAOA | enzyme activity, inhibitor | 1 µM, 20 min | -4%
N=C(NCCCSC[C@H]1O[C@@H](n2cnc3c(NCCCc4ccccc4)ncnc32)[C@H](O)[C@@H]1O)NCc1ccccc1 | PRMT3 | enzyme activity, inhibitor, fluorescence | 10 µM | -4.37%
COc1ccc(CN[C@@H]2C[C@@H](c3ccc(Cl)c(Cl)c3)c3ccccc32)cc1 (relative stereo) | Glutathione reductase, mitochondrial (GSR, Homo sapiens, UniProt P00390) | enzyme activity, inhibitor | 25 µM | < 12%
O=C(c1ccc(Cl)cc1)N(Cc1ccccc1)C1CCCCC1 | Kappa-type opioid receptor (Oprk1, Rattus norvegicus, UniProt P34975) | ligand displacement, radioligand | 10 µM | 82%
CCCNc1nc2ccccc2n1Cc1ccc(Cl)cc1 | Translocator protein (Tspo, Rattus norvegicus, UniProt P16257) | cell-free assay | 10 µM | 49.2%
CNC(=O)c1cc(Oc2ccc(NC(=O)Nc3ccc(Cl)c(C(F)(F)F)c3)cc2)ccn1 | Ribosomal protein S6 kinase alpha-1 (Rps6ka1, Rattus norvegicus, UniProt Q63531) | enzyme activity, inhibitor | 0.3 µM | 11%
Cc1cc([N+](=O)[O-])ccc1NC(=O)c1ccc2c(c1)OCO2 | MAOA | enzyme activity, inhibitor | 1 µM, 20 min | 7%
CN1CC(Oc2cnc(C#N)cc2-c2ccn3nc(NC(=O)C4CC4)cc3c2)C1 | Cyclin-dependent kinase-like 4 (CDKL4, Homo sapiens, UniProt Q5MAI5) | enzyme activity, inhibitor | 1 µM | -9%
N=C(NCCCO)NCCCSC[C@H]1O[C@@H](n2cnc3c(NCCCc4ccccc4)ncnc32)[C@H](O)[C@@H]1O | PRMT3 | enzyme activity, inhibitor, fluorescence | 10 µM | 7.1%
Cc1ccc(C(=O)Nc2ccc([N+](=O)[O-])cc2C(F)(F)F)cc1 | MAOA | enzyme activity, inhibitor | 1 µM, 20 min | 10%
COc1cc(NC(C)=O)c(Cl)cc1C(=O)Nc1nccs1 | Histamine H2 receptor (HRH2, Homo sapiens, UniProt P25021) | cell-free assay | 10 µM | -21.7%
N#Cc1ccc(NC(=O)c2ccc3c(c2)OCO3)cc1 | MAOA | enzyme activity, inhibitor | 1 µM, 20 min | 38%
COC(=O)CN=c1scc(-c2ccccc2)n1-c1ccc(C)cc1 | L-lactate dehydrogenase A chain (LDHA, Homo sapiens, UniProt P00338) | enzyme activity, inhibitor, fluorescence | 100 µM, pH 7.2 | 52%
O=C(Nc1cc(Cl)cc(Cl)c1)c1cc(Cl)ccc1O | MAOA | enzyme activity, inhibitor | 1 µM, 20 min | 4%
COc1cc(/C=C/C(=O)N2CCc3ccccc3C2)ccc1OCc1ccccc1 | MAOA | enzyme activity, inhibitor, fluorescence | 62.5 µM | 20.6%
